Reference: ChEMBL document CHEMBL5712089, “Targeting clinical epigenetic reprogramming for chemoprevention of metabolic and viral hepatocellular carcinoma” (Gut, 2021)
The source made the active and inactive calls. The calls are words filed in the database; no cut-off is given here.

Assays:
Mus musculus [1] = assay: Reduction of liver inflammation in DEN/CDAHFD-induced NASH C57BL/6 mouse model assessed as decrease in TNFa gene expression at 50 mg/kg, IP for 5 days a week by qRT-PCR analysis; assay type: functional, organism-based; settings: time 5.0 day
Method in brief: (§1)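 DEN (35 mg/kg IP, day 15)/CDAHFD-fed male C57BL/6 mice were dosed IP 5 days/week from 12 weeks of age in 10% hydroxypropyl-β-cyclodextrin, or given vehicle. Livers were taken at 30 weeks and hepatic fibrotic and inflammatory gene expression was quantified by qRT-PCR, n=3 per group; means±SD, unpaired t-test.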

Mus musculus [2] = assay: Reduction of liver fibrosis in DEN/CDAHFD-induced NASH C57BL/6 mouse model assessed as decrease in Tgf gene expression at 50 mg/kg, IP for 5 days a week by qRT-PCR analysis; assay type: functional, organism-based; settings: time 5.0 day; method in brief: as §1
Mus musculus [3] = assay: Reduction of liver fibrosis in DEN/CDAHFD-induced NASH C57BL/6 mouse model assessed as decrease in Acta2 gene expression at 50 mg/kg, IP for 5 days a week by qRT-PCR analysis; assay type: functional, organism-based; settings: time 5.0 day; method in brief: as §1
Mus musculus [4] = assay: Antitumor activity in DEN/CDAHFD-induced NASH C57BL/6 mouse model assessed as decrease in tumor nodules at 50 mg/kg, IP for 5 days a week by sirus red staining based microscopic analysis; assay type: functional, organism-based; settings: time 5.0 day
Method in brief: (§2)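 Male C57BL/6 mice, single IP diethylnitrosamine 35 mg/kg on day 15. From 6 weeks of age fed CDAHFD (60 kcal% fat, 0.1% methionine). From 12 weeks, randomised to IP dosing 5 days/week, drug in 10% (2-hydroxypropyl)-β-cyclodextrin or vehicle alone. Livers harvested at 30 weeks; body weight, liver weight and tumour nodule counts recorded (n=8 per group), with H&E and Sirius red sections; means±SEM, unpaired t-test.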

Mus musculus [5] = assay: Antitumor activity in DEN/CDAHFD-induced NASH C57BL/6 mouse model assessed as decrease in number of tumor at 50 mg/kg, IP for 5 days a week; assay type: functional, organism-based; settings: time 5.0 day; method in brief: as §2
Mus musculus [6] = assay: Reduction of liver inflammation in DEN/CDAHFD-induced NASH C57BL/6 mouse model assessed as decrease in Ccl2 gene expression at 50 mg/kg, IP for 5 days a week by qRT-PCR analysis; assay type: functional, organism-based; settings: time 5.0 day; method in brief: as §1
Mus musculus [7] = assay: Decrease in SOX9 gene expression in DEN/CDAHFD-induced NASH C57BL/6 mouse model at 50 mg/kg, IP for 5 days a week by CHIP-qPCR assay; assay type: functional, organism-based; settings: time 5.0 day
Method in brief: (§3)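 ChIP-qPCR on livers of control, DEN/CDAHFD and treated DEN/CDAHFD mice (IP 5 days/week from week 12, harvest at 30 weeks) measured BRD4 recruitment to promoter-enhancer regions of the named genes, using BRD4 antibody against an IgG control. Groups were compared by Mann-Whitney U test.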

Mus musculus [8] = assay: Decrease in KRT7 gene expression in DEN/CDAHFD-induced NASH C57BL/6 mouse model at 50 mg/kg, IP for 5 days a week by CHIP-qPCR assay; assay type: functional, organism-based; settings: time 5.0 day; method in brief: as §3
Mus musculus [9] = assay: Reduction of liver fibrosis in DEN/CDAHFD-induced NASH C57BL/6 mouse model assessed as decrease in collagen proportional area at 50 mg/kg, IP for 5 days a week; assay type: functional, organism-based; settings: time 5.0 day
Method in brief: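 Fibrosis was scored as collagen proportional area by quantitative digital analysis of whole-scanned Sirius red-stained liver sections. Sections came from DEN/CDAHFD male C57BL/6 mice harvested at 30 weeks after IP dosing 5 days/week from week 12 (cyclodextrin vehicle), n=3 per group; means±SD.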

Mus musculus [10] = assay: Decrease in EPCAM gene expression in DEN/CDAHFD-induced NASH C57BL/6 mouse model at 50 mg/kg, IP for 5 days a week by CHIP-qPCR assay; assay type: functional, organism-based; settings: time 5.0 day; method in brief: as §3
Mus musculus [11] = assay: Reduction of liver fibrosis in DEN/CDAHFD-induced NASH C57BL/6 mouse model assessed as decrease in Col1A gene expression at 50 mg/kg, IP for 5 days a week by qRT-PCR analysis; assay type: functional, organism-based; settings: time 5.0 day; method in brief: as §1
Mus musculus [12] = assay: Effect on c-Myc expression in DEN/CDAHFD-induced NASH C57BL/6 mouse model at 50 mg/kg, IP for 5 days a week by Western blot analysis; assay type: functional, organism-based; settings: time 5.0 day
Method in brief: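 Liver lysates from control/PBS, vehicle and treated DEN/CDAHFD mice (n=3 each; 30 weeks; IP 5 days/week in 10% hydroxypropyl-β-cyclodextrin) were probed by western blot for c-Myc. Blots from six animals were quantified by densitometry and compared by unpaired t-test.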

Mus musculus [13] = assay: Decrease in NFkappaB2 gene expression in DEN/CDAHFD-induced NASH C57BL/6 mouse model at 50 mg/kg, IP for 5 days a week by CHIP-qPCR assay; assay type: functional, organism-based; settings: time 5.0 day; method in brief: as §3
Mus musculus [14] = assay: Effect on body weight in DEN/CDAHFD-induced NASH C57BL/6 mouse model at 50 mg/kg, IP for 5 days a week; assay type: functional, organism-based; settings: time 5.0 day; method in brief: as §2
Mus musculus [15] = assay: Reduction of liver weight in DEN/CDAHFD-induced NASH C57BL/6 mouse model at 50 mg/kg, IP for 5 days a week; assay type: functional, organism-based; settings: time 5.0 day; method in brief: as §2
Mus musculus [16] = assay: Antitumor activity in DEN/CDAHFD-induced NASH C57BL/6 mouse model assessed as decrease in tumor nodules at 50 mg/kg, IP for 5 days a week by hematoxylin and eosin staining based microscopic analysis; assay type: functional, organism-based; settings: time 5.0 day; method in brief: as §2
Huh-7.5.1 [17] = assay: Inhibition of Histone acetyltransferase in human Huh7.5.1 cells assessed as hepatitis C virus-induced EGF mRNA level measured after 72 hrs; assay type: cell-based
Method in brief: (§4)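 Huh7.5.1 cells differentiated with dimethyl sulfoxide, then infected with HCV until they expressed the poor-prognosis status of the prognostic liver signature. Infected cells were then incubated with chromatin modifier/reader inhibitors. Concentrations were chosen as non-toxic from MTT viability tests on non-infected differentiated cells at 72 h (n=3, viability relative to untreated cells).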

Huh-7.5.1 [18] = assay: Inhibition of Histone acetyltransferase in human Huh7.5.1 cells assessed as hepatitis C virus-induced NFkappaB mRNA level measured after 72 hrs; assay type: cell-based; method in brief: as §4
Huh-7.5.1 [19] = assay: Inhibition of Histone acetyltransferase in human Huh7.5.1 cells infected with hepatitis C virus assessed as effect on viral load; assay type: cell-based

SMILES	inhibition (Mus musculus [1])	inhibition (Mus musculus [2])	inhibition (Mus musculus [3])	inhibition (Mus musculus [4])	inhibition (Mus musculus [5])	inhibition (Mus musculus [6])	inhibition (Mus musculus [7])	inhibition (Mus musculus [8])	inhibition (Mus musculus [9])	inhibition (Mus musculus [10])	inhibition (Mus musculus [11])	Activity (Mus musculus [12])	inhibition (Mus musculus [13])	Activity (Mus musculus [14])	inhibition (Mus musculus [15])	inhibition (Mus musculus [16])	inhibition (Huh-7.5.1 [17])	inhibition (Huh-7.5.1 [18])	inhibition (Huh-7.5.1 [19])
Cc1sc2c(c1C)C(c1ccc(Cl)cc1)=N[C@@H](CC(=O)OC(C)(C)C)c1nnc(C)n1-2	Active	Active	Active	Active	Active	Active	Active	Active	Active	Active	Active	inactive	Active	inactive	Active	Active			
COc1cc(/C=C/c2cc(/C=C/c3ccc(O)c(OC)c3)n(-c3ccc(C(=O)O)cc3)n2)ccc1O																	Active	Active	inactive
CC1=NN(c2ccc(C(=O)O)cc2)C(=O)/C1=C\c1ccc(-c2cc(C)c(C)cc2[N+](=O)[O-])o1																			inactive
